Entries after “also recorded” stand apart in the source; their conditions may differ.
How the values were obtained:
[1] = molecular target: T1, AbBioC (Acinetobacter baumannii, UniProt A0A1E3M3A7); assay: Isothermal titration calorimetry of ligand binding to AbBioC; parameters: species or system A. baumannii; settings: for binding stoichiometry (N): ITC, single binding site model, mean ± SD (n = 3)
T1 sequence (A0A1E3M3A7 1-249): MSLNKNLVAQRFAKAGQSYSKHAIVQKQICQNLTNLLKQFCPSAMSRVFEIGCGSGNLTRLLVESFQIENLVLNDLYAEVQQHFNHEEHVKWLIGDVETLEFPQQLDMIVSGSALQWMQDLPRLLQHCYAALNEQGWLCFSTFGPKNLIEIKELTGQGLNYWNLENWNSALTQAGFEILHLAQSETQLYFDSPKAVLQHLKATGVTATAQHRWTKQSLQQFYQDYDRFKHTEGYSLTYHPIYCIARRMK
Outline: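 His6-SUMO-tagged AbBioC, Ni-NTA purified. ITC at 25°C in 20 mM tris (pH 8.0), 300 mM NaCl. AbBioC (20 μM) in cell, titrated with SAM or test compound (200 μM) in 20 injections: 0.4 μl first, then 2.0 μl every 120 s. Data fitted to single-site model; N and Kd given as mean ± SD of three replicates.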

[2] = molecular target: T2, AbBioC methyltransferase (Acinetobacter baumannii, UniProt A0A1E3M3A7); assay type: biochemical, A. baumannii
T2 sequence (A0A1E3M3A7 1-249): T1 sequence (A0A1E3M3A7 1-249)

[3] = system: bioC-expressing bacterium; assay: Effect of free SIN on viability of bioC-expressing bacterium; assay type: cell-based; settings: free (not nanoparticle-loaded) SIN
[4] = system: BcBioC; settings: in vitro; cited from earlier work
[5] = system: A. baumannii; assay: Colistin E-test; assay type: cell-based
[6] = system: K. pneumoniae; assay: Colistin E-test; assay type: cell-based; settings: ATCC 43816 upon MCR-1 expression
[7] = system: mcr-1–expressing A. baumannii; assay: Bacterial lysis assay, mcr-1-expressing A. baumannii; assay type: cell-based
Outline: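 mcr-1–bearing A. baumannii and its ΔbioC mutant washed three times in biotin-free PBS, then seeded at 2 × 10^8 CFU/ml into 2 ml PBS with or without colistin (8 μg/ml). PBS-only groups served as untreated controls. Positive control arms used a reference inhibitor (4 μg/ml) alone, colistin (8 μg/ml) alone, or both together.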

[8] = system: mcr-1–harboring K. pneumoniae; assay: Bacterial lysis assay, mcr-1-harboring K. pneumoniae; assay type: cell-based; settings: colistin 8 μg/ml; MCR-1-expressing K. pneumoniae ΔbioC (FYJ6186)

Kd [1] [nM]	binding stoichiometry (N) [1]	binding affinity of SIN compared with SAM (fold, Kd) ([1]; ITC Kd of SIN versus the physiological ligand SAM)	Ki [2] [nM]	Compound	effect on the ability of AbBioC to initiate biotin synthesis ([2]; DTB/biotin bioassay, in vitro reconstituted system)	ability of free SIN to diminish bacterial viability [3]	inactivation of BcBioC enzyme [4]	colistin MIC (E-test) ([5]; AB18PR065 + mcr-4.3, 0.2% glu M9) [µg/mL]	colistin MIC (E-test) ([5]; ATCC 17978 + plasmid-borne mcr-1, LB) [µg/mL]	colistin MIC (E-test) ([5]; ATCC 17978 without mcr-1, LB) [µg/mL]	colistin MIC (E-test) [6] [µg/mL]	bacterial lysis / viability ([7]; colistin 8 μg/ml alone, FYJ6179 in PBS, 20 hours)	bacterial killing by colistin of the ΔbioC mutant ([7]; colistin 8 μg/ml, mcr-1–expressing A. baumannii ΔbioC (FYJ6181))	bacterial killing by colistin of the ΔbioC mutant [8]
2570 ± 750	0.95 ± 0.13			C[S+](CC[C@H](N)C(=O)[O-])C[C@H]1O[C@@H](n2cnc3c(N)ncnc32)[C@H](O)[C@@H]1O (stereo partly drawn) [SAM, S-adenosyl-L-methionine]										
808 ± 135	1.180 ± 0.008	around threefold	~370	Nc1ncnc2c1ncn2[C@@H]1O[C@H](C[C@@H](N)CC[C@H](N)C(=O)O)[C@@H](O)[C@H]1O [SIN, sinefungin]	efficiently interferes; also recorded: effectively kills AbBioC	inability	efficiently inactivate							
				colistin				8.0	4.0	0.5	32	neither MAC13772 inhibitor (4 μg/ml) nor colistin (8 μg/ml) lysed bacterial cells	resensitize; also recorded: vulnerability	fails to render the K. pneumoniae ΔbioC mutant insusceptible
